Reference: ChEMBL document CHEMBL3758132, “Dissecting structure-activity-relationships of crebinostat: Brain penetrant HDAC inhibitors for neuroepigenetic regulation” (Bioorg Med Chem Lett, 2016)
The source made the active and inactive calls. The rule behind the calls is not given here.

Tests used:
Histone deacetylase 1 = Histone deacetylase 1 (Homo sapiens, UniProt Q13547); assay: Inhibition of human recombinant HDAC1 using acetyllysine tripeptide coupled with 7-amino-4-methylcoumarin as substrate by fluorescence assay
Chain of Histone deacetylase 1 (Q13547 whole entry): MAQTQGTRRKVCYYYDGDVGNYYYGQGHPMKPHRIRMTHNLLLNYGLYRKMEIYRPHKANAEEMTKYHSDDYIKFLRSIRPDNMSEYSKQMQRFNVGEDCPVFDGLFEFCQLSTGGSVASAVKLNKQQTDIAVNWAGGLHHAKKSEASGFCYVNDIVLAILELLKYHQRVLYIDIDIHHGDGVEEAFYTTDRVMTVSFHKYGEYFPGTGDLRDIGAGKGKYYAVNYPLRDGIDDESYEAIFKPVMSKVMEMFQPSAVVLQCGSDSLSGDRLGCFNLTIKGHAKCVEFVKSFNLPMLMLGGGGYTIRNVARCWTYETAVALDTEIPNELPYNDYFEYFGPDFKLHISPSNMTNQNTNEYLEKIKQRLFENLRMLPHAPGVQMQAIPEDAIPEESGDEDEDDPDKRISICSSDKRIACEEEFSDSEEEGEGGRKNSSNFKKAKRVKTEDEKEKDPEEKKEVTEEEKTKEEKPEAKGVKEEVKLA

Histone deacetylase 2 = Histone deacetylase 2 (Homo sapiens, UniProt Q92769); assay: Inhibition of human recombinant HDAC2 using acetyllysine tripeptide coupled with 7-amino-4-methylcoumarin as substrate by fluorescence assay
Chain of Histone deacetylase 2 (Q92769 whole entry): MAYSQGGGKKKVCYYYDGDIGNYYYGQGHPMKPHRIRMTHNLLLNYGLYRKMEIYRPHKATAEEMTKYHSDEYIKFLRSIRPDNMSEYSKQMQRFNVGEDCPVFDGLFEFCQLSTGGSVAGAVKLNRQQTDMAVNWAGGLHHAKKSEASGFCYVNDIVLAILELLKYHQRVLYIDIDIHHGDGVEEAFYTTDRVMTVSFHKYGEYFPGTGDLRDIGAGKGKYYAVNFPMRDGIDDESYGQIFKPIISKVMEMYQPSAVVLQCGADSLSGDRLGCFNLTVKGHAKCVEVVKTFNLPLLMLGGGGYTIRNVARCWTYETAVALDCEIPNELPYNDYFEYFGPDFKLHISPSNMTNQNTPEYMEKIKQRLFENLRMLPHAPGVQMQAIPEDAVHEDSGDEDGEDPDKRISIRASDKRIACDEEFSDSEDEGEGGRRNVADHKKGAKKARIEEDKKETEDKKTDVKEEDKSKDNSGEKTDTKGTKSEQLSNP

Histone deacetylase 3 = Histone deacetylase 3 (Homo sapiens, UniProt O15379); assay: Inhibition of human recombinant HDAC3 using acetyllysine tripeptide coupled with 7-amino-4-methylcoumarin as substrate by fluorescence assay
Chain of Histone deacetylase 3 (O15379 whole entry): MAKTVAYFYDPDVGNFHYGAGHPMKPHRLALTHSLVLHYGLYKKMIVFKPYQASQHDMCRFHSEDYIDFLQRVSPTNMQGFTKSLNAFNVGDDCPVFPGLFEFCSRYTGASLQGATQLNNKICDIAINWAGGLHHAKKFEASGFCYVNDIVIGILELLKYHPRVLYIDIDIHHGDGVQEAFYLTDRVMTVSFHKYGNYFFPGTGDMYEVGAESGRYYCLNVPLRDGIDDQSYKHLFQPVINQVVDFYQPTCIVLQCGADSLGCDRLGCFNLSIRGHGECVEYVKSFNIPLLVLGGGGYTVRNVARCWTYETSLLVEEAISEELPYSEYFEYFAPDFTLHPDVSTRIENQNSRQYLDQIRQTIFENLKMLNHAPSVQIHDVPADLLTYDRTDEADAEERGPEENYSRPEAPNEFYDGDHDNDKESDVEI

Mus musculus [1] = organism: Mus musculus; assay: Inhibition of HDAC in mouse forebrain primary neurons assessed as acetylation of histone H4K12 at 1 to 10 uM after 24 hrs by immunofluorescence assay
Procedure, shortened: (§1)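 Mouse forebrain primary neuronal cultures (DIV13–14) treated 24 h at 1 and 10 μM, n=3. Cells fixed and immunostained for H3K9ac or H4K12ac; nuclear fluorescence intensity quantified by imaging. […] Mean ± SEM; unpaired t-test.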

Mus musculus [2] = organism: Mus musculus; assay: Inhibition of HDAC in mouse forebrain primary neurons assessed as acetylation of histone H3K9 at 1 to 10 uM after 24 hrs by immunofluorescence assay; procedure, shortened: as §1
[3] = Inhibition of HDAC in mouse forebrain primary neurons assessed as acetylation of histone H3K9 after 24 hrs by immunofluorescence assay
[4] = Cmax in C57BL/6 mouse brain at 25 mg/kg, ip after 0.5 hrs by LC/MS/MS analysis; type: ADME, organism-based; parameters: dose 25 mg/kg, route intraperitoneal
Procedure, shortened: (§2)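 Mice dosed intraperitoneally at 25 mg/kg. Brains and peripheral blood were collected at each point of a 6-point time course, three mice per time point. Compound concentration was measured in processed brain and blood samples. PK parameters were derived from the concentration-time profiles.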

[5] = target: T1, Protein deacetylase HDAC6 (Homo sapiens, UniProt Q9UBN7); assay: Inhibition of human recombinant HDAC6 using acetyllysine tripeptide coupled with 7-amino-4-methylcoumarin as substrate by fluorescence assay
T1 sequence (Q9UBN7 whole entry): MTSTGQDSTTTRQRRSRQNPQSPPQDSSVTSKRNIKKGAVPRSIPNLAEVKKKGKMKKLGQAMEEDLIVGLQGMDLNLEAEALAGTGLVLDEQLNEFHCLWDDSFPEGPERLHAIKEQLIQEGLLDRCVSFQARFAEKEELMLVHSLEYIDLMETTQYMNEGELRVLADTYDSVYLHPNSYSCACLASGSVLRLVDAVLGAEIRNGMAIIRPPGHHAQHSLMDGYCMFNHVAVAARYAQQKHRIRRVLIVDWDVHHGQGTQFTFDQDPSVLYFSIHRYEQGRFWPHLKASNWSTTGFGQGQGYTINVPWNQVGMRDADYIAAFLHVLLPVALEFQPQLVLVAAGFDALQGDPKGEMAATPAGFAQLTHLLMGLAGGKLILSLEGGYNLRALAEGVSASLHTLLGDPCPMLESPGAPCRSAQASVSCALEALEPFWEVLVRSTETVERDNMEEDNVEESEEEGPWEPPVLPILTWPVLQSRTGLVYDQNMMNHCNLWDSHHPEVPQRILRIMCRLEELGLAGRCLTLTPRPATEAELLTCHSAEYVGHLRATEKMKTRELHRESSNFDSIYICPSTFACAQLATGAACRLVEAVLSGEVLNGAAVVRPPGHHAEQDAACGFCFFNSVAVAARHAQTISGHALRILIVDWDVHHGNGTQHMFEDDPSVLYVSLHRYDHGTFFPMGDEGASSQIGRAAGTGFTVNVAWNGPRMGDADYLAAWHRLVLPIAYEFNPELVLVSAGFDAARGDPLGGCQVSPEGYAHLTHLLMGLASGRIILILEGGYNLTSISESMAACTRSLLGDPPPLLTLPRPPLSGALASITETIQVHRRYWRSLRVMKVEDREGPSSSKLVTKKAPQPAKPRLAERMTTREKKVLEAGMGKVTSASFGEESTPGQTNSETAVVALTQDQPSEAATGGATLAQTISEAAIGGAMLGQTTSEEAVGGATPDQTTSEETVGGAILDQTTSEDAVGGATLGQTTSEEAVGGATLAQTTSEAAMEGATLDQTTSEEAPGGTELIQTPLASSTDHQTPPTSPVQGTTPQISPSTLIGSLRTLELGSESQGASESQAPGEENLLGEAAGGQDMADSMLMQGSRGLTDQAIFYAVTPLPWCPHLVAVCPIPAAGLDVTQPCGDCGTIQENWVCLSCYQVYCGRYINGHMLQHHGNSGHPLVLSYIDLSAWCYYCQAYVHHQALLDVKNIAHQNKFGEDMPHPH

[6] = target: Histone deacetylase 5 (Homo sapiens) (UniProt Q9UQL6); assay: Inhibition of human recombinant HDAC5 using acetyllysine tripeptide coupled with 7-amino-4-methylcoumarin as substrate by fluorescence assay
Chain of Histone deacetylase 5 (Homo sapiens) (Q9UQL6 whole entry): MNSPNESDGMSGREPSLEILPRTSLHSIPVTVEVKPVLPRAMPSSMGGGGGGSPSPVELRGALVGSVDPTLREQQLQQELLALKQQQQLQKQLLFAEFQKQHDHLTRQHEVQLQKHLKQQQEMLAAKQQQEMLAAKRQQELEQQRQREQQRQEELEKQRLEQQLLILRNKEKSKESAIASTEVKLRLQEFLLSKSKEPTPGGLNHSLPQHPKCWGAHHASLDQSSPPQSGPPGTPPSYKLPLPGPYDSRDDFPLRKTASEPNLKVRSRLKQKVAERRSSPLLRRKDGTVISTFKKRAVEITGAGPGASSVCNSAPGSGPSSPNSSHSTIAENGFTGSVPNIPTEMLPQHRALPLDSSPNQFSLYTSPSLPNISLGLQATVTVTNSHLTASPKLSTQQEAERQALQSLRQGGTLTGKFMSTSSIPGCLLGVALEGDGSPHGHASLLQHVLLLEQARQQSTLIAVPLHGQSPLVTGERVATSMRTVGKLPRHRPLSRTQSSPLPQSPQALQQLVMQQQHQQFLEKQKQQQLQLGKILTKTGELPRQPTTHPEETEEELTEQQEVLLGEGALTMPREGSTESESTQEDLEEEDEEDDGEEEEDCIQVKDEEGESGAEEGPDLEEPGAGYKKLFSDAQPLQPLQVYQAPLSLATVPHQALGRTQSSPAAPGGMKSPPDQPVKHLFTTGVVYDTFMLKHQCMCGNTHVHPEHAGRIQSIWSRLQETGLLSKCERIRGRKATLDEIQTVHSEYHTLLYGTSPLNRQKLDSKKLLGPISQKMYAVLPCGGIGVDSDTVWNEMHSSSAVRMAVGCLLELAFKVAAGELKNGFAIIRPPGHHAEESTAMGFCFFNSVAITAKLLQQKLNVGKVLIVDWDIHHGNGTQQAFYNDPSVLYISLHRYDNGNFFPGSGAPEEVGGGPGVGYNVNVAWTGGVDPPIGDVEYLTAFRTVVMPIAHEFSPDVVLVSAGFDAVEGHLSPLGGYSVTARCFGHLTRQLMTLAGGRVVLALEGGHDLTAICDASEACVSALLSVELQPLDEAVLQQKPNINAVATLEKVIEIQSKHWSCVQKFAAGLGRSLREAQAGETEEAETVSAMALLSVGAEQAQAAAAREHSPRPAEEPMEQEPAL

[7] = Cmax in C57BL/6 mouse brain at 25 mg/kg, ip after 2 hrs by LC/MS/MS analysis; type: ADME, organism-based; parameters: dose 25 mg/kg, route intraperitoneal; procedure, shortened: as §2
[8] = Cmax in C57BL/6 mouse brain at 25 mg/kg, ip after 6 hrs by LC/MS/MS analysis; type: ADME, organism-based; parameters: dose 25 mg/kg, route intraperitoneal; procedure, shortened: as §2
[9] = Cmax in C57BL/6 mouse plasma at 25 mg/kg, ip after 0.5 hrs by LC/MS/MS analysis; type: ADME, organism-based; parameters: dose 25 mg/kg, route intraperitoneal; procedure, shortened: as §2
[10] = AUCinfinity in C57BL/6 mouse plasma at 25 mg/kg, ip after 0.5 to 24 hrs by LC/MS/MS analysis; type: ADME, organism-based; parameters: dose 25 mg/kg, route intraperitoneal, time infinity; procedure, shortened: as §2
[11] = Apparent clearance in C57BL/6 mouse plasma at 25 mg/kg, ip after 0.5 to 24 hrs by LC/MS/MS analysis; type: ADME, organism-based; procedure, shortened: as §2
[12] = AUClast in C57BL/6 mouse brain at 25 mg/kg, ip after 0.5 to 24 hrs by LC/MS/MS analysis; type: ADME, organism-based; procedure, shortened: as §2
[13] = Cmax in C57BL/6 mouse plasma at 25 mg/kg, ip after 24 hrs by LC/MS/MS analysis; type: ADME, organism-based; parameters: dose 25 mg/kg, route intraperitoneal; procedure, shortened: as §2
[14] = Mean Residence time up to the last quantifiable time-point in C57BL/6 mouse plasma at 25 mg/kg, ip after 0.5 to 24 hrs by LC/MS/MS analysis; type: ADME, organism-based; procedure, shortened: as §2
[15] = Cmax in C57BL/6 mouse brain at 25 mg/kg, ip after 24 hrs by LC/MS/MS analysis; type: ADME, organism-based; parameters: dose 25 mg/kg, route intraperitoneal; procedure, shortened: as §2
[16] = Cmax in C57BL/6 mouse brain at 25 mg/kg, ip after 1 hr by LC/MS/MS analysis; type: ADME, organism-based; parameters: dose 25 mg/kg, route intraperitoneal; procedure, shortened: as §2
[17] = Cmax in C57BL/6 mouse plasma at 25 mg/kg, ip after 1 hr by LC/MS/MS analysis; type: ADME, organism-based; parameters: dose 25 mg/kg, route intraperitoneal; procedure, shortened: as §2
[18] = Cmax in C57BL/6 mouse plasma at 25 mg/kg, ip after 12 hrs by LC/MS/MS analysis; type: ADME, organism-based; parameters: dose 25 mg/kg, route intraperitoneal; procedure, shortened: as §2
Mus musculus [19] = assay: Half life in C57BL/6 mouse plasma at 25 mg/kg, ip after 0.5 to 24 hrs by LC/MS/MS analysis; type: ADME, organism-based; conditions: in vivo; procedure, shortened: as §2
[20] = Tmax in C57BL/6 mouse plasma at 25 mg/kg, ip after 0.5 to 24 hrs by LC/MS/MS analysis; type: ADME, organism-based; procedure, shortened: as §2
[21] = Cmax in C57BL/6 mouse plasma at 25 mg/kg, ip after 2 hrs by LC/MS/MS analysis; type: ADME, organism-based; parameters: dose 25 mg/kg, route intraperitoneal; procedure, shortened: as §2
[22] = Cmax in C57BL/6 mouse plasma at 25 mg/kg, ip after 6 hrs by LC/MS/MS analysis; type: ADME, organism-based; parameters: dose 25 mg/kg, route intraperitoneal; procedure, shortened: as §2
[23] = AUClast in C57BL/6 mouse plasma at 25 mg/kg, ip after 0.5 to 24 hrs by LC/MS/MS analysis; type: ADME, organism-based; procedure, shortened: as §2
[24] = Ratio of drug level in brain to plasma in C57BL/6 mouse at 25 mg/kg, ip after 0.5 to 2 hrs by LC/MS/MS analysis; type: ADME, organism-based; conditions: brain and plasma, read-out: BPR
Procedure, shortened: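 Intraperitoneal dose of 25 mg/kg in mice, three animals per time point. Compound levels in processed brain and in peripheral blood were measured at matched times. Individual brain-to-plasma concentration ratios were calculated for the 0.5 to 2 h time points.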

[25] = Tmax in C57BL/6 mouse brain at 25 mg/kg, ip after 0.5 to 24 hrs by LC/MS/MS analysis; type: ADME, organism-based; procedure, shortened: as §2

## Cc1ccccc1-c1ccc(/C=N/NC(=O)CCCCCC(=O)NO)cc1
Histone deacetylase 1
  IC50: 8 nM
Histone deacetylase 2
  IC50: 18.8 nM
Histone deacetylase 3
  IC50: 5.4 nM

## O=C(CCCCCC(=O)N/N=C/c1ccc(-c2cncnc2)cc1)NO
Histone deacetylase 1
  IC50: 3.2 nM
Histone deacetylase 2
  IC50: 21 nM
Histone deacetylase 3
  IC50: 2.4 nM

## COc1ccc(Br)c(/C=N/NC(=O)CCCCCC(=O)NO)c1
Histone deacetylase 1
  IC50: 0.6 nM
Histone deacetylase 2
  IC50: 5 nM
Histone deacetylase 3
  IC50: 1.2 nM

## O=C(CCCCC(=O)N/N=C/c1ccc(-c2ccccc2)cc1)NO
Histone deacetylase 1
  IC50: 19 nM
Mus musculus [1]
  inhibition: Active
Mus musculus [2]
  inhibition: Active
Histone deacetylase 2
  IC50: 33 nM
Histone deacetylase 3
  IC50: 61 nM

## O=C(CCCCCC(=O)N/N=C/c1ccc(-c2cccs2)cc1)NO
Histone deacetylase 1
  IC50: 2.1 nM
Histone deacetylase 2
  IC50: 6.3 nM
Histone deacetylase 3
  IC50: 1.6 nM

## O=C(CCCCCCC(=O)N/N=C/c1ccc(-c2ccccc2)cc1)NO
Histone deacetylase 1
  IC50: 0.7 nM
Mus musculus [1]
  inhibition: Active
Mus musculus [2]
  inhibition: Active
Histone deacetylase 2
  IC50: 1 nM
Histone deacetylase 3
  IC50: 2 nM

## O=C(CCCCCC(=O)N/N=C/c1ccc(-c2ccccc2)cc1)NO
[3]
  EC50: 210 nM
[4]
  Cmax: 60 nM
Histone deacetylase 1
  IC50: 1.4 nM
[5]
  IC50: 0.6 nM
[6]
  inhibition: inactive
Histone deacetylase 2
  IC50: 2.1 nM
Histone deacetylase 3
  IC50: 3.4 nM

## O=C(CCCCCC(=O)N/N=C/c1ccc(-c2cccnc2)cc1)NO
[3]
  EC50: 140 nM
[7]
  Cmax: 45.2 nM
[8]
  Cmax: 13.5 nM
[4]
  Cmax: 75.7 nM
[9]
  Cmax: 1670 nM
Histone deacetylase 1
  IC50: 1.1 nM
[5]
  IC50: 0.5 nM
[10]
  AUC(0-inf): 5.42 µM·h
[11]
  CL/F: 217 mL/min/kg
[6]
  inhibition: inactive
[12]
  AUC(0-t): 0.12 µM·h
[13]
  Cmax: 3.72 nM
[14]
  MRT: 1.6 h
[15]
  Cmax: 9.73 nM
[16]
  Cmax: 79.1 nM
[17]
  Cmax: 1900 nM
[18]
  Cmax: 6.45 nM
Mus musculus [19]
  t1/2: 1.28 h
Histone deacetylase 2
  IC50: 10.8 nM
[20]
  Tmax: 1 h
Histone deacetylase 3
  IC50: 0.8 nM
[21]
  Cmax: 1220 nM
[22]
  Cmax: 14.9 nM
[23]
  AUC(0-t): 5.41 µM·h
[24]
  Kp: 0.03
[25]
  Tmax: 1 h

## O=C(CCCCCC(=O)N/N=C/c1ccc(-c2ccncc2)cc1)NO
Histone deacetylase 1
  IC50: 3.1 nM
Histone deacetylase 2
  IC50: 14.2 nM
Histone deacetylase 3
  IC50: 1.8 nM

## COc1cc(O)cc(OC)c1/C=N/NC(=O)CCCCCC(=O)NO
Histone deacetylase 1
  IC50: 31.4 nM
Histone deacetylase 2
  IC50: 108 nM
Histone deacetylase 3
  IC50: 25.6 nM

## O=C(CCCCCC(=O)N/N=C/c1ccc(-c2ccccn2)cc1)NO
Histone deacetylase 1
  IC50: 2.3 nM
Histone deacetylase 2
  IC50: 6.9 nM
Histone deacetylase 3
  IC50: 1.4 nM
